In ChEMBL document CHEMBL3425439, “Disubstituted Bis-THF Moieties as New P2 Ligands in Nonpeptidal HIV-1 Protease Inhibitors (II)” (J Med Chem, 2015):

How the values were obtained:
[1] = system: Human immunodeficiency virus 1; assay: Ratio of EC50 for HIV-1 M2 harboring protease L10I, I13V, M46I, I50V, L63P, L76V mutant to EC50 for wild type HIV-1 3B; format: functional
[2] = system: Human immunodeficiency virus 1; assay: Ratio of EC50 for HIV-1 M3 harboring protease L10I, K20R, M36I, G48V, I62V, A71V, V82A, I93L mutant to EC50 for wild type HIV-1 3B; format: functional
[3] = system: Human immunodeficiency virus 1; assay: Antiviral activity against HIV-1 M2 harboring protease L10I, I13V, M46I, I50V, L63P, L76V mutant infected in human MT4 cells assessed as inhibition of viral replication after 3 days by GFP reporter gene assay; format: functional, organism-based; details: Human immunodeficiency virus 1, M2, MT4, 72 h
In short: (§1)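 Cell-based replication assay in MT4 cells carrying an LTR-GFP readout (HIV tat drives GFP). Serial compound concentrations were mixed with cells at 150 000 cells/mL and 200 CCID50 of virus, incubated 3 days at 37 °C, 5% CO2. Percent inhibition per concentration gave dose-response curves for EC50/pEC50. Run in quadruplicate. Mock-infected parallel cultures at the same concentrations gave CC50.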

[4] = system: Human immunodeficiency virus 1; assay: Ratio of EC50 for HIV-1 M1 harboring protease L10I, M46I, I64V, I84V, L90M, I93L mutant to EC50 for wild type HIV-1 3B; format: functional
[5] = system: Human immunodeficiency virus 1; assay: Antiviral activity against wild type HIV-1 3B infected in human MT4 cells assessed as inhibition of viral replication after 3 days by GFP reporter gene assay in presence of human serum; format: functional, organism-based; details: Human immunodeficiency virus 1, 3B, MT4, 72 h
[6] = system: Human immunodeficiency virus 1; assay: Antiviral activity against HIV-1 M1 harboring protease L10I, M46I, I64V, I84V, L90M, I93L mutant infected in human MT4 cells assessed as inhibition of viral replication after 3 days by GFP reporter gene assay; format: functional, organism-based; details: Human immunodeficiency virus 1, M1, MT4, 72 h; in short: as §1
[7] = system: Human immunodeficiency virus 1; assay: Antiviral activity against HIV-1 M3 harboring protease L10I, K20R, M36I, G48V, I62V, A71V, V82A, I93L mutant infected in human MT4 cells assessed as inhibition of viral replication after 3 days by GFP reporter gene assay; format: functional, organism-based; details: Human immunodeficiency virus 1, M3, MT4, 72 h; in short: as §1
[8] = system: Human immunodeficiency virus 1; assay: Antiviral activity against wild type HIV-1 3B infected in human MT4 cells assessed as inhibition of viral replication after 3 days by GFP reporter gene assay; format: functional, organism-based; details: Human immunodeficiency virus 1, 3B, MT4, 72 h
In short: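 MT4 cells (150 000 cells/mL) were infected with wild-type HIV-1/LAI at 200 CCID50 across a compound concentration range. Plates were incubated 3 days at 37 °C and 5% CO2. Replication was read as GFP driven by HIV-tat binding LTR sequences. EC50 was taken from dose-response curves of percent inhibition, in quadruplicate. Mock-infected parallel cultures gave CC50 from reduced GFP.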

With `COc1ccc(S(=O)(=O)N(CC(C)C)C[C@@H](O)[C@H](Cc2ccccc2)NC(=O)O[C@H]2CO[C@H]3OC[C@H](OCC(=O)NCc4ccccc4)[C@H]32)cc1` the “Ratio EC50” value [1] was 7.5, the “Ratio EC50” value [2] was 1.7 and the EC50 [3] was 4.4 nM. For the same compound, the “Ratio EC50” value [4] was 5.6, the EC50 [5] was 4.6 nM and the EC50 [6] was 3.3 nM. The EC50 [7] was 1 nM and the EC50 [8] was 0.6 nM.

`CNc1nc2ccc(S(=O)(=O)N(CC(C)C)C[C@@H](O)[C@H](Cc3ccccc3)NC(=O)O[C@H]3CO[C@H]4OC[C@H](OC(=O)NCc5ccccc5)[C@H]43)cc2o1` was tested, and the “Ratio EC50” value [1] was 2.4, the “Ratio EC50” value [2] was 0.7 and the EC50 [3] was 13.9 nM. The “Ratio EC50” value [4] was 1.2, the EC50 [5] was 26.7 nM and the EC50 [6] was 7.2 nM. For the same compound, the EC50 [7] was 4 nM and the EC50 [8] was 5.8 nM.

With `CNc1nc2ccc(S(=O)(=O)N(CC(C)C)C[C@@H](O)[C@H](Cc3ccccc3)NC(=O)O[C@H]3CO[C@H]4OC[C@H](OCC(=O)N(C)C)[C@H]43)cc2o1` the “Ratio EC50” value [1] was 0.3, the “Ratio EC50” value [2] was 0.2 and the EC50 [3] was 83.8 nM. The “Ratio EC50” value [4] was 0.4, the EC50 [5] was 243 nM and the EC50 [6] was 102 nM. For the same compound, the EC50 [7] was 50.4 nM and the EC50 [8] was 249 nM.

In the case of `CC(C)CN(C[C@@H](O)[C@H](Cc1ccccc1)NC(=O)O[C@H]1CO[C@H]2OC[C@H](OC(=O)NCc3ccccc3)[C@H]21)S(=O)(=O)c1ccc(N)cc1`, the “Ratio EC50” value [1] is reported as 22, the “Ratio EC50” value [2] is reported as 0.9 and the EC50 [3] is reported as 124 nM. The “Ratio EC50” value [4] was 3.2, the EC50 [5] was 30.4 nM and the EC50 [6] was 15.5 nM. It also gave an EC50 [7] of 5.2 nM and an EC50 [8] of 5.8 nM.

In the case of `CNc1nc2ccc(S(=O)(=O)N(CC(C)C)C[C@@H](O)[C@H](Cc3ccccc3)NC(=O)O[C@H]3CO[C@H]4OC[C@H](Cl)[C@H]43)cc2o1`, the “Ratio EC50” value [1] is reported as 4.6, the “Ratio EC50” value [2] is reported as 1.6 and the EC50 [3] is reported as 2.1 nM. The “Ratio EC50” value [4] was 1.6, the EC50 [5] was 4.2 nM and the EC50 [6] was 0.7 nM. For the same compound, the EC50 [7] was 0.7 nM and the EC50 [8] was 0.5 nM.

With `CC(C)CN(C[C@@H](O)[C@H](Cc1ccccc1)NC(=O)O[C@H]1CO[C@H]2OC[C@H](Cl)[C@H]21)S(=O)(=O)c1ccc(N)cc1` the “Ratio EC50” value [1] was 85, the “Ratio EC50” value [2] was 4 and the EC50 [3] was 31.6 nM. The “Ratio EC50” value [4] was 7.5, the EC50 [5] was 4.6 nM and the EC50 [6] was 2.8 nM. For the same compound, the EC50 [7] was 1.5 nM and the EC50 [8] was 0.4 nM.

With `CNc1nc2ccc(S(=O)(=O)N(CC(C)C)C[C@@H](O)[C@H](Cc3ccccc3)NC(=O)O[C@H]3CO[C@H]4OC[C@H](OCCC(F)(F)F)[C@H]43)cc2o1` the “Ratio EC50” value [1] was 5.9, the “Ratio EC50” value [2] was 1.6 and the EC50 [3] was 2.8 nM. The “Ratio EC50” value [4] was 1.9, the EC50 [5] was 8.2 nM and the EC50 [6] was 0.9 nM. For the same compound, the EC50 [7] was 0.8 nM and the EC50 [8] was 0.5 nM.

With `COc1ccc(S(=O)(=O)N(CC(C)C)C[C@@H](O)[C@H](Cc2ccccc2)NC(=O)O[C@H]2CO[C@H]3OC[C@H](OCC(=O)N(C)C)[C@H]32)cc1` the “Ratio EC50” value [1] was 3, the “Ratio EC50” value [2] was 0.8 and the EC50 [3] was 11.5 nM. The “Ratio EC50” value [4] was 1.8, the EC50 [5] was 7 nM and the EC50 [6] was 7 nM. For the same compound, the EC50 [7] was 2.9 nM and the EC50 [8] was 3.8 nM.

For `CC(C)CN(C[C@@H](O)[C@H](Cc1ccccc1)NC(=O)O[C@H]1CO[C@H]2OC[C@H](NC(=O)OCc3ccccc3)[C@H]21)S(=O)(=O)c1ccc(N)cc1`, the “Ratio EC50” value [1] was 16, the “Ratio EC50” value [2] was 0.4 and the EC50 [3] was 82.5 nM. For the same compound, the “Ratio EC50” value [4] was 1.1, the EC50 [5] was 35.2 nM and the EC50 [6] was 5.7 nM. For the same compound, the EC50 [7] was 1.8 nM and the EC50 [8] was 5 nM.

In the case of `CNc1nc2ccc(S(=O)(=O)N(CC(C)C)C[C@@H](O)[C@H](Cc3ccccc3)NC(=O)O[C@H]3CO[C@H]4OC[C@H](NC(=O)OCc5ccccc5)[C@H]43)cc2o1`, the “Ratio EC50” value [1] is reported as 2, the “Ratio EC50” value [2] is reported as 0.3 and the EC50 [3] is reported as 7.5 nM. For the same compound, the “Ratio EC50” value [4] was 0.6, the EC50 [5] was 16.6 nM and the EC50 [6] was 2.4 nM. For the same compound, the EC50 [7] was 1 nM and the EC50 [8] was 3.8 nM.

With `COc1ccc(S(=O)(=O)N(CC(C)C)C[C@@H](O)[C@H](Cc2ccccc2)NC(=O)O[C@H]2CO[C@H]3OC[C@H](O)[C@H]32)cc1` the “Ratio EC50” value [1] was 1, the “Ratio EC50” value [2] was 0.2 and the EC50 [3] was 6.7 nM. The “Ratio EC50” value [4] was 1.1, the EC50 [5] was 12.4 nM and the EC50 [6] was 6.9 nM. The EC50 [7] was 1.6 nM and the EC50 [8] was 6.5 nM.

For `CNc1nc2ccc(S(=O)(=O)N(CC(C)C)C[C@@H](O)[C@H](Cc3ccccc3)NC(=O)O[C@H]3CO[C@H]4OC[C@H](F)[C@H]43)cc2o1`, the “Ratio EC50” value [1] was 4.1, the “Ratio EC50” value [2] was 0.9 and the EC50 [3] was 2.8 nM. The “Ratio EC50” value [4] was 1.2, the EC50 [5] was 8.4 nM and the EC50 [6] was 0.8 nM. It also gave an EC50 [7] of 0.7 nM and an EC50 [8] of 0.7 nM.

With `CNC(=O)CO[C@H]1CO[C@@H]2OC[C@H](OC(=O)N[C@@H](Cc3ccccc3)[C@H](O)CN(CC(C)C)S(=O)(=O)c3ccc(OC)cc3)[C@@H]21` the “Ratio EC50” value [1] was 2.3, the “Ratio EC50” value [2] was 1.2 and the EC50 [3] was 15.7 nM. For the same compound, the “Ratio EC50” value [4] was 2.1, the EC50 [5] was 16.1 nM and the EC50 [6] was 14.3 nM. It also gave an EC50 [7] of 8.3 nM and an EC50 [8] of 6.9 nM.

`CC(C)CN(C[C@@H](O)[C@H](Cc1ccccc1)NC(=O)O[C@H]1CO[C@H]2OC[C@H](OCC(=O)NCc3ccccc3)[C@H]21)S(=O)(=O)c1ccc(N)cc1` was tested, and the “Ratio EC50” value [1] was 2.2, the “Ratio EC50” value [2] was 0.6 and the EC50 [3] was 35.2 nM. The “Ratio EC50” value [4] was 0.7, the EC50 [5] was 93.5 nM and the EC50 [6] was 10.8 nM. The EC50 [7] was 9.3 nM and the EC50 [8] was 16 nM.

With `C=C(F)CO[C@H]1CO[C@@H]2OC[C@H](OC(=O)N[C@@H](Cc3ccccc3)[C@H](O)CN(CC(C)C)S(=O)(=O)c3ccc4nc(NC)oc4c3)[C@@H]21` the “Ratio EC50” value [1] was 6.1, the “Ratio EC50” value [2] was 1.4 and the EC50 [3] was 2.3 nM. For the same compound, the “Ratio EC50” value [4] was 1.2, the EC50 [5] was 2.2 nM and the EC50 [6] was 0.8 nM. The EC50 [7] was 0.5 nM and the EC50 [8] was 0.4 nM.

With `CNc1nc2ccc(S(=O)(=O)N(CC(C)C)C[C@@H](O)[C@H](Cc3ccccc3)NC(=O)O[C@H]3CO[C@H]4OC[C@H](OCC(=O)NCc5ccccc5)[C@H]43)cc2o1` the “Ratio EC50” value [1] was 0.6, the “Ratio EC50” value [2] was 0.3 and the EC50 [3] was 15.1 nM. The “Ratio EC50” value [4] was 0.5, the EC50 [5] was 102 nM and the EC50 [6] was 13.4 nM. It also gave an EC50 [7] of 6.4 nM and an EC50 [8] of 25 nM.

For `CNC(=O)CO[C@H]1CO[C@@H]2OC[C@H](OC(=O)N[C@@H](Cc3ccccc3)[C@H](O)CN(CC(C)C)S(=O)(=O)c3ccc4nc(NC)oc4c3)[C@@H]21`, the “Ratio EC50” value [1] was 0.4, the “Ratio EC50” value [2] was 0.1 and the EC50 [3] was 204 nM. The “Ratio EC50” value [4] was 0.3, the EC50 [5] was 376 nM and the EC50 [6] was 151 nM. For the same compound, the EC50 [7] was 68.5 nM and the EC50 [8] was 460 nM.
